Source: ChEMBL document CHEMBL5303300, “EUbOPEN Chemogenomics Library - Multiplex” (2023)
“And” between values parts separate entries of the source, which are not always exact repeats. Equal entries are not always repeated.

Experiments:
[1] = tested on: HEK-293T; experiment: Multiplex assay against HEK293T; type: toxicity, cell-based; conditions: human, number of replicates 2
Summary of the method: (§1)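 Imaging took place on a CQ1 microscope at 37°C and 5% CO2 once compound had been added to live cells stained at seeding with Hoechst33342, BioTracker Green Microtubule Cytoskeleton Dye, MitoTracker Red and Annexin V Alexa Fluor 680. CellPathfinder machine-learning gating classed cells as Hoechst high-intensity objects or normal cells, classed normal cells as having healthy, pyknosed or fragmented nuclei, and classed pyknosed cells as mitotic or apoptotic. Tubulin, mitochondrial-mass and membrane-permeability phenotypes are per cents of the healthy-nucleus cells.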

[2] = tested on: Fibroblast; experiment: Multiplex assay against human fibroblast; type: toxicity, cell-based; conditions: number of replicates 2; summary of the method: as §1
[3] = 12 h, 1 µM, compound concentration 1 uM
[4] = 12 h, 10 µM, compound concentration 10 uM
[5] = 24 h, 1 µM, compound concentration 1 uM
[6] = 24 h, 10 µM, compound concentration 10 uM
[7] = 48 h, 1 µM, compound concentration 1 uM
[8] = 48 h, 10 µM, compound concentration 10 uM

SMILES: Cn1cc(-c2ccc(N(C(=O)NCc3ccccc3)[C@H]3CC[C@H](Nc4ccc(C#N)cn4)CC3)cc2)ccc1=O
- Population Apoptotic (%) [1, 3]: 40% and 44%
- Population Fragmented Nuclei (%) [1, 3]: 3% and 2%
- Population Healthy Nuclei (%) [1, 3]: 83% and 84%
- Population Hoechst High Intensity Objects (%) [1, 3]: 5%
- Population Membrane Permeable-Phenotype (%) [1, 3]: 2% and 3%
- Population Mitochondria Different-Phenotype (%) [1, 3]: 19% and 9%
- Population Mitotic Cells (%) [1, 3]: 59% and 55%
- Population Normal (%) [1, 3]: 94%
- Population Pyknosed Nuclei (%) [1, 3]: 12%
- Population Tubulin-Different-Phenotype (%) [1, 3]: 52% and 40%
- Total Cell Count [1, 3]: 571 and 680
- Population Apoptotic (%) [1, 4]: 52% and 47%
- Population Fragmented Nuclei (%) [1, 4]: 12% and 6%
- Population Healthy Nuclei (%) [1, 4]: 71% and 78%
- Population Hoechst High Intensity Objects (%) [1, 4]: 8% and 10%
- Population Membrane Permeable-Phenotype (%) [1, 4]: 8% and 3%
- Population Mitochondria Different-Phenotype (%) [1, 4]: 54% and 57%
- Population Mitotic Cells (%) [1, 4]: 47% and 52%
- Population Normal (%) [1, 4]: 91% and 89%
- Population Pyknosed Nuclei (%) [1, 4]: 16% and 15%
- Population Tubulin-Different-Phenotype (%) [1, 4]: 92% and 93%
- Total Cell Count [1, 4]: 474 and 388
- Population Apoptotic (%) [1, 5]: 35% and 31%
- Population Fragmented Nuclei (%) [1, 5]: 5% and 4%
- Population Healthy Nuclei (%) [1, 5]: 86%
- Population Hoechst High Intensity Objects (%) [1, 5]: 8% and 6%
- Population Membrane Permeable-Phenotype (%) [1, 5]: 2% and 5%
- Population Mitochondria Different-Phenotype (%) [1, 5]: 5% and 4%
- Population Mitotic Cells (%) [1, 5]: 65% and 68%
- Population Normal (%) [1, 5]: 91% and 93%
- Population Pyknosed Nuclei (%) [1, 5]: 7% and 8%
- Population Tubulin-Different-Phenotype (%) [1, 5]: 33% and 30%
- Total Cell Count [1, 5]: 908 and 972
- Population Apoptotic (%) [1, 6]: 55% and 37%
- Population Fragmented Nuclei (%) [1, 6]: 4% and 9%
- Population Healthy Nuclei (%) [1, 6]: 86% and 77%
- Population Hoechst High Intensity Objects (%) [1, 6]: 12% and 11%
- Population Membrane Permeable-Phenotype (%) [1, 6]: 3% and 7%
- Population Mitochondria Different-Phenotype (%) [1, 6]: 42% and 52%
- Population Mitotic Cells (%) [1, 6]: 44% and 62%
- Population Normal (%) [1, 6]: 87% and 88%
- Population Pyknosed Nuclei (%) [1, 6]: 9% and 12%
- Population Tubulin-Different-Phenotype (%) [1, 6]: 91% and 90%
- Total Cell Count [1, 6]: 478 and 532
- Population Apoptotic (%) [1, 7]: 9% and 8%
- Population Fragmented Nuclei (%) [1, 7]: 10% and 11%
- Population Healthy Nuclei (%) [1, 7]: 85%
- Population Hoechst High Intensity Objects (%) [1, 7]: 9%
- Population Membrane Permeable-Phenotype (%) [1, 7]: 6%
- Population Mitochondria Different-Phenotype (%) [1, 7]: 1% and 0%
- Population Mitotic Cells (%) [1, 7]: 90% and 91%
- Population Normal (%) [1, 7]: 90%
- Population Pyknosed Nuclei (%) [1, 7]: 3%
- Population Tubulin-Different-Phenotype (%) [1, 7]: 14% and 16%
- Total Cell Count [1, 7]: 2214 and 2329
- Population Apoptotic (%) [1, 8]: 43% and 56%
- Population Fragmented Nuclei (%) [1, 8]: 7% and 3%
- Population Healthy Nuclei (%) [1, 8]: 79% and 86%
- Population Hoechst High Intensity Objects (%) [1, 8]: 10% and 13%
- Population Membrane Permeable-Phenotype (%) [1, 8]: 5% and 2%
- Population Mitochondria Different-Phenotype (%) [1, 8]: 39% and 30%
- Population Mitotic Cells (%) [1, 8]: 56% and 43%
- Population Normal (%) [1, 8]: 89% and 86%
- Population Pyknosed Nuclei (%) [1, 8]: 12% and 9%
- Population Tubulin-Different-Phenotype (%) [1, 8]: 74% and 66%
- Total Cell Count [1, 8]: 578 and 533
- Population Apoptotic (%) [2, 3]: 46%
- Population Fragmented Nuclei (%) [2, 3]: 8% and 18%
- Population Healthy Nuclei (%) [2, 3]: 72% and 60%
- Population Hoechst High Intensity Objects (%) [2, 3]: 0%
- Population Membrane Permeable-Phenotype (%) [2, 3]: 6%
- Population Mitochondria Different-Phenotype (%) [2, 3]: 1% and 2%
- Population Mitotic Cells (%) [2, 3]: 53%
- Population Normal (%) [2, 3]: 100%
- Population Pyknosed Nuclei (%) [2, 3]: 19% and 21%
- Population Tubulin-Different-Phenotype (%) [2, 3]: 9% and 11%
- Total Cell Count [2, 3]: 155 and 181
- Population Apoptotic (%) [2, 4]: 39% and 40%
- Population Fragmented Nuclei (%) [2, 4]: 8% and 9%
- Population Healthy Nuclei (%) [2, 4]: 55% and 72%
- Population Hoechst High Intensity Objects (%) [2, 4]: 0%
- Population Membrane Permeable-Phenotype (%) [2, 4]: 16% and 14%
- Population Mitochondria Different-Phenotype (%) [2, 4]: 3%
- Population Mitotic Cells (%) [2, 4]: 60% and 59%
- Population Normal (%) [2, 4]: 99%
- Population Pyknosed Nuclei (%) [2, 4]: 36% and 18%
- Population Tubulin-Different-Phenotype (%) [2, 4]: 75% and 55%
- Total Cell Count [2, 4]: 249 and 273
- Population Apoptotic (%) [2, 5]: 38% and 48%
- Population Fragmented Nuclei (%) [2, 5]: 12% and 15%
- Population Healthy Nuclei (%) [2, 5]: 73% and 64%
- Population Hoechst High Intensity Objects (%) [2, 5]: 0%
- Population Membrane Permeable-Phenotype (%) [2, 5]: 4% and 7%
- Population Mitochondria Different-Phenotype (%) [2, 5]: 0% and 1%
